Experimental findings from ChEMBL document CHEMBL1157962, “Antifungal azaphilones from the fungus Chaetomium cupreum CC3003” (J Nat Prod, 2006) are described below.

One test has as its system Candida albicans. Kind of test: Antifungal activity against Candida albicans by XTT formazan assay. The class given is functional, organism-based. Summed up: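 Clinical isolate of Candida albicans tested by a modified soluble formazan (XTT) method. Viable cells read as XTT formazan absorbance at 450 nm. IC50 taken in μg/mL.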
A general note: Formazan colour is commonly taken as a measure of viable cells.

The test system of the next test is NCI-H178. Kind of test: Cytotoxicity against human […] cells. The class given is functional, cell-based.
The subject of a further test is BC1. Put plainly: Cytotoxicity against human BC1 cells. The class given is functional, cell-based.
A further test deals with KB. Kind of test: Cytotoxicity against human KB cells. In kind it is functional, cell-based.

In brackets after ≈: the same amount, converted by molar mass. Activity calls are given as the source filed them. The rule behind the calls is not given here.

Consider `CC[C@H](C)/C=C(C)/C=C/C1=CC2=CC3=C(C(C)=O)C(=O)O[C@@]3(C)C(=O)C2=CO1`, for which the IC50 (as a rule, the concentration that gives 50% inhibition) in the test with Candida albicans stood at 24.3 mg/L (≈ 63.9 µM). Moreover, the outcome in the test with NCI-H178, in the test with BC1 and in the test with KB was inactive.

In the test on Candida albicans, `CC[C@H](C)/C=C(C)/C=C/C1=CC2=CC3=C(C(C)=O)C(=O)O[C@@]3(C)[C@H](O)C2=CO1` [ROTIORINOL A] gave an IC50 of 10.5 mg/L (≈ 27.5 µM). Moreover, the result in the test on NCI-H178, in the test on BC1 and in the test with KB was inactive.

With `CC(=O)C1=C2C=C3C=C(/C=C/C(C)=C/[C@@H](C)CCO)OC=C3[C@@H](O)[C@]2(C)OC1=O` [ROTIORINOL C], the IC50 in the test with Candida albicans is 16.7 mg/L (≈ 41.9 µM). The outcome in the test on NCI-H178, in the test on BC1 and with KB was inactive.

Turning to `CC[C@H](C)/C=C(C)/C=C/C1=CC2=C(Cl)C(=O)[C@@]3(C)OC(=O)C(C(C)=O)=C3C2=CO1` [RUBROROTIORIN], in the test with Candida albicans, the IC50 is 0.6 mg/L (≈ 1.45 µM). Also, the outcome in the test on NCI-H178, in the test with BC1 and in the test on KB was inactive.
